Assay results from ChEMBL document CHEMBL4138200, “Amino acid and peptide prodrugs of diphenylpropanones positive allosteric modulators of α7 nicotinic receptors with analgesic activity” (Eur J Med Chem, 2018).
≈ marks a conversion by molar mass, not a printed value. Calls of active or inactive are those of the source.

Key:
[1] = biological target: Neuronal acetylcholine receptor subunit alpha-7 (Homo sapiens) (UniProt P36544); test: Positive allosteric modulation of human alpha7 nAChR expressed in Xenopus laevis oocytes assessed as acetyl choline-evoked currents at 10 uM at -80 mV holding potential prtreated for 2 mins followed by co-treatment with acetyl choline by electrophysiology method relative to acetyl choline; assay type: cell-based
Sequence of Neuronal acetylcholine receptor subunit alpha-7 (Homo sapiens) (P36544 whole entry): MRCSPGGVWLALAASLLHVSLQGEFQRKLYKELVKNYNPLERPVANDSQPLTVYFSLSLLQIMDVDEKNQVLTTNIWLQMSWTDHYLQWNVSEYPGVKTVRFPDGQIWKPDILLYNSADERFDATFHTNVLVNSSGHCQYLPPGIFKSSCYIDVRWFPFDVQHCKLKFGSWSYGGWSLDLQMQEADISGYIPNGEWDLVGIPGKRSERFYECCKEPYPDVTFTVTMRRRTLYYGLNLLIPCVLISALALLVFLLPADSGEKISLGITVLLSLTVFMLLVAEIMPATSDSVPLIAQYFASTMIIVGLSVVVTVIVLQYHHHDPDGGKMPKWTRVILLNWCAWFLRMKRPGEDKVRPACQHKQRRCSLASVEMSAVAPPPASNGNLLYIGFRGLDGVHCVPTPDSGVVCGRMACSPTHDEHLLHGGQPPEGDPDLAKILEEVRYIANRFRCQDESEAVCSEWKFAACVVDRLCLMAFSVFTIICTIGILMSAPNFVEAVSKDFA
Summary of the method: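 Defolliculated Xenopus laevis oocytes were injected with 5 ng α7 cRNA and recorded 2–3 days later at 22°C, -80 mV. Compound (10 μM) was bath-preapplied for 2 min, then co-applied with 200 μM ACh by fast pipette application for 0.6 s. Peak current is expressed relative to the ACh-alone control (100%).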

[2] = Aqueous solubility of the compound in PBS buffer; assay type: physicochemical
[3] = Permeability across apical to basolateral side in human Caco2 cells; assay type: ADME, cell-based; settings: Caco-2, read-out: permeability
[4] = tested on: Rattus norvegicus; test: Analgesic activity in CFA-induced paw inflammation Wistar rat model assessed as increase in paw withdrawal latency at 10 mg/kg, iv administered at 24 hrs post CFA injection measured at 1 hr post compound administration; assay type: functional, organism-based
Summary of the method: (§1)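 Male Wistar rats (250–300 g). CFA emulsion (1:1 oil/saline, 0.5 mg/ml, 50 μl) was injected intraplantar into the hind paw. 24 h later, compound was dissolved in DMSO, diluted in 0.9% saline (final DMSO 2,5%) and given iv at 10 mg/kg in 0,5 ml. Paw withdrawal latency was measured on a dynamic plantar aesthesiometer (ramp 2.5 g/s, 50 g cutoff), as the mean of three readings per time point, for up to 4 h; n ≥ 6 rats/group, two-way ANOVA with Bonferroni.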

[5] = tested on: Rattus norvegicus; test: Analgesic activity in CFA-induced paw inflammation Wistar rat model assessed as increase in paw withdrawal latency at 10 mg/kg, iv administered at 24 hrs post CFA injection measured at 30 mins post compound administration; assay type: functional, organism-based; summary of the method: as §1

`O=C(CCc1ccc(O)cc1)c1cc(O)ccc1O` showed an Activity [1] of 666%, a solubility ([2]; PBS buffer, read-out: solubility) of 160 µM (≈ 41.3 µg/mL) and a Papp A→B [3] of 33.5 ×10⁻⁶ cm/s.

With `CC(C)C(N)C(=O)NC(C(=O)Oc1ccc(/C=C/C(=O)c2cc(O)ccc2O)c(O)c1)C(C)C` (stereo in doubt) the Activity [1] was 24.5%.

Work on `O=C(CCc1ccc(O)cc1O)c1cc(O)ccc1O` yielded an Activity [1] of 989%.

With `CC(C)C(N)C(=O)N1CCC[C@H]1C(=O)NC(C(=O)Oc1ccc(CCC(=O)c2cc(O)ccc2O)cc1)C(C)C` (stereo in doubt) the Activity [1] was 24.7% and the Activity [4] was “Active”.

With `Br.CC(C)C(N)C(=O)NC(C(=O)Oc1ccc(CCC(=O)c2cc(O)ccc2O)cc1)C(C)C` (stereo in doubt) the Activity [1] was 14.7%, the solubility ([2]; buffer) was “Soluble” and the Activity [4] was “inactive”. For the same molecule, the Activity [5] was “Active”.

`CC(C)C(N)C(=O)NC(C(=O)Oc1ccc(CCC(=O)c2cc(O)ccc2O)c(O)c1)C(C)C` (stereo in doubt) showed an Activity [1] of 26.7%.

For `Br.CC(C)C(N)C(=O)N1CCC[C@H]1C(=O)NC(C(=O)Oc1ccc(CCC(=O)c2cc(O)ccc2O)c(O)c1)C(C)C` (stereo in doubt), the Activity [1] was 25.3% and the solubility ([2]; buffer) was “Soluble”.
